ChEMBL document CHEMBL1126183, “Synthesis and biological studies of unsaturated acyclonucleoside analogues of S-adenosyl-L-homocysteine hydrolase inhibitors” (J Med Chem, 1992)
One block for each compound: values may come before it.

Tests used:
SNB-75 [1] = experiment: In vitro inhibition CNS SNB-75 cell line; format: functional, Homo sapiens
Outline: (§1)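 NCI 60-cell-line human tumor screen. Cells were grown 24 h after plating, then exposed 48 h to compound at 10⁻⁴, 10⁻⁵, 10⁻⁶, 10⁻⁷ and 10⁻⁸ M. Growth effect (percent inhibition or kill) was read spectrophotometrically by sulforhodamine B protein staining.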

LXFL 529 [2] = experiment: In vitro inhibition lung LXFL529 cell line; format: functional, Homo sapiens; outline: as §1
CCRF-CEM [3] = experiment: In vitro inhibition leukemia CCRF-CEM cell line growth; format: functional, Homo sapiens; outline: as §1
LXFL 529 [4] = experiment: In vitro inhibition lung LXFL529 cell line growth; format: functional, Homo sapiens; outline: as §1
UO-31 [5] = experiment: In vitro inhibition renal UO-31 cell line; format: functional, Homo sapiens; outline: as §1
NCI-H522 [6] = experiment: In vitro inhibition lung […] cell line growth; format: functional, Homo sapiens; outline: as §1
NCI-H522 [7] = experiment: In vitro inhibition lung […] cell line; format: functional, Homo sapiens; outline: as §1
CCRF-CEM [8] = experiment: In vitro inhibition leukemia CCRF-CEM cell line; format: functional, Homo sapiens; outline: as §1
UO-31 [9] = experiment: In vitro inhibition renal UO-31 cell line growth.; format: functional, Homo sapiens; outline: as §1
Mus musculus [10] = experiment: Mean biodistribution and elimination data in thyroid was reported 4 hr after administering compound intravenously in tumor-bearing female BALB-C mice.; format: ADME, organism-based, Thyroid gland; conditions: in vivo, iv
Outline: (§2)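 Female Balb-C mice bearing Line-1 spontaneous lung carcinoma were used 1 week after inoculation of 10⁶ cells. The iodine-125-labeled compound was given in normal saline, filter-sterilized, by lateral tail vein injection under ether anesthesia. At set times the mice were killed and the organs excised, rinsed, blotted and weighed. Activity was gamma-counted and reported as percent injected dose/gram tissue; thyroid was reported as percent injected dose/tissue.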

Mus musculus [11] = experiment: Mean biodistribution and elimination data in kidney was reported 1 hr after administering compound intravenously in tumor-bearing female BALB-C mice.; format: ADME, organism-based; conditions: in vivo, iv; outline: as §2
Mus musculus [12] = experiment: Mean biodistribution and elimination data in lung was reported 1 hr after administering compound intravenously in tumor-bearing female BALB-C mice.; format: ADME, organism-based; conditions: in vivo, iv; outline: as §2
HOP-18 [13] = experiment: In vitro inhibition lung HOP-18 cell line; format: functional, Homo sapiens; outline: as §1
Mus musculus [14] = experiment: Mean biodistribution and elimination data in thyroid was reported 24 hr after administering compound intravenously in tumor-bearing female BALB-C mice.; format: ADME, organism-based, Thyroid gland; conditions: in vivo, iv; outline: as §2
Mus musculus [15] = experiment: Mean biodistribution and elimination data in lung was reported 24 hr after administering compound intravenously in tumor-bearing female BALB-C mice.; format: ADME, organism-based; conditions: in vivo, iv; outline: as §2
SNB-75 [16] = experiment: In vitro inhibition CNS SNB-75 cell line growth; format: functional, Homo sapiens; outline: as §1
Mus musculus [17] = experiment: Mean biodistribution and elimination data in liver was reported 24 h after administering compound intravenously in tumor-bearing female BALB-C mice.; format: ADME, organism-based; conditions: in vivo, iv; outline: as §2
Mus musculus [18] = experiment: Mean biodistribution and elimination data in thyroid was reported 1 hr after administering compound intravenously in tumor-bearing female BALB-C mice.; format: ADME, organism-based, Thyroid gland; conditions: in vivo, iv; outline: as §2
Mus musculus [19] = experiment: Mean biodistribution and elimination data in liver was reported 1 hr after administering compound intravenously in tumor-bearing female BALB-C mice.; format: ADME, organism-based; conditions: in vivo, iv; outline: as §2
Mus musculus [20] = experiment: Mean biodistribution and elimination data in tumoe was reported 24 h after administering compound intravenously in tumor-bearing female BALB-C mice.; format: ADME, organism-based; conditions: in vivo, iv; outline: as §2
Mus musculus [21] = experiment: Mean biodistribution and elimination data in lung was reported 4 hr after administering compound intravenously in tumor-bearing female BALB-C mice.; format: ADME, organism-based; conditions: in vivo, iv; outline: as §2
HOP-18 [22] = experiment: In vitro inhibition lung HOP-18 cell line growth; format: functional, Homo sapiens; outline: as §1
Mus musculus [23] = experiment: Mean biodistribution and elimination data in tumor was reported 4 hr after administering compound intravenously in tumor-bearing female BALB-C mice.; format: ADME, organism-based; conditions: in vivo, iv; outline: as §2
Mus musculus [24] = experiment: Mean biodistribution and elimination data in blood was reported 24 hr after administering compound intravenously in tumor-bearing female BALB-C mice.; format: ADME, organism-based; conditions: in vivo, iv; outline: as §2
Mus musculus [25] = experiment: Mean biodistribution and elimination data in tumor was reported 1 hr after administering compound intravenously in tumor-bearing female BALB-C mice.; format: ADME, organism-based; conditions: in vivo, iv; outline: as §2
Mus musculus [26] = experiment: Mean biodistribution and elimination data in urine was reported 24 h after administering compound intravenously in tumor-bearing female BALB-C mice.; format: ADME, organism-based; conditions: in vivo, iv
Outline: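 Tumor-bearing female Balb-C mice (Line-1 lung carcinoma) received the ¹²⁵I-labeled compound in normal saline by tail vein injection under ether anesthesia. Urine radioactivity was gamma-counted and expressed as percent injected dose per total sample. Urine was also analyzed by TLC (solvent E) using UV and radioscanning.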

Mus musculus [27] = experiment: Mean biodistribution and elimination data in blood was reported 1 h after administering compound intravenously in tumor-bearing female BALB-C mice.; format: ADME, organism-based; conditions: in vivo, iv; outline: as §2
Mus musculus [28] = experiment: Mean biodistribution and elimination data in liver was reported 4 hr after administering compound intravenously in tumor-bearing female BALB-C mice.; format: ADME, organism-based; conditions: in vivo, iv; outline: as §2
Mus musculus [29] = experiment: Mean biodistribution and elimination data in kidney was reported 24 hr after administering compound intravenously in tumor-bearing female BALB-C mice.; format: ADME, organism-based; conditions: in vivo, iv; outline: as §2
Mus musculus [30] = experiment: Mean biodistribution and elimination data in kidney was reported 4 hr after administering compound intravenously in tumor-bearing female BALB-C mice.; format: ADME, organism-based; conditions: in vivo, iv; outline: as §2
Mus musculus [31] = experiment: Mean biodistribution and elimination data in blood was reported 4 hr after administering compound intravenously in tumor-bearing female BALB-C mice.; format: ADME, organism-based; conditions: in vivo, iv; outline: as §2
MOLT-4 = experiment: In vitro inhibition of Leukemia Molt-4 cell line; format: functional, Homo sapiens; outline: as §1
K562 [32] = experiment: In vitro inhibition of leukemia K-562 cell line; format: functional, Homo sapiens; outline: as §1
LOX IMVI = experiment: In vitro inhibition of melanoma […] cell line; format: functional, Homo sapiens; outline: as §1
SR = experiment: In vitro inhibition of leukemia SR cell line; format: functional, Homo sapiens; outline: as §1
K562 [33] = experiment: In vitro inhibition of leukemia K-562 cell line.; format: functional, Homo sapiens; outline: as §1
DMS-114 = experiment: In vitro inhibition of lung DMS 114 cell line; format: functional, Homo sapiens; outline: as §1

Compound: C#CCOCn1cnc2c(Sc3c([N+](=O)[O-])ncn3C)ncnc21
Cell growth (SNB-75 [1]): -14% | Cell growth (LXFL 529 [2]): 37% | Inhibition (CCRF-CEM [3]): 50% | Inhibition (LXFL 529 [4]): 63% | Cell growth (UO-31 [5]): 48% | Inhibition (NCI-H522 [6]): 68% | Cell growth (NCI-H522 [7]): 32% | Cell growth (CCRF-CEM [8]): 50% | Inhibition (UO-31 [9]): 52%

ID/thyroid (Mus musculus [10]): 3.61% | ID/g (Mus musculus [11]): 3.68% | ID/g (Mus musculus [12]): 3.41% | ID/thyroid (Mus musculus [14]): 3.49% | ID/g (Mus musculus [15]): 0.35% | ID/g (Mus musculus [17]): 0.33% | ID/thyroid (Mus musculus [18]): 1.29% | ID/g (Mus musculus [19]): 3.4% | ID/g (Mus musculus [20]): 0.06% | ID/g (Mus musculus [21]): 1.3% | ID/g (Mus musculus [23]): 0.6% | ID/g (Mus musculus [24]): 0.34% | ID/g (Mus musculus [25]): 1.5% | ID/animal (Mus musculus [26]): 94.36% | ID/g (Mus musculus [27]): 3.15% | ID/g (Mus musculus [28]): 1.34% | ID/g (Mus musculus [29]): 0.2% | ID/g (Mus musculus [30]): 1% | ID/g (Mus musculus [31]): 1.33%
Compound: Nc1ncnc2c1ncn2COC/C=C/I
Cell growth (SNB-75 [1]): 25.2% | Cell growth (HOP-18 [13]): 21.2% | Inhibition (CCRF-CEM [3]): 52.6% | Inhibition (SNB-75 [16]): 74.8% | Inhibition (HOP-18 [22]): 78.8% | Cell growth (CCRF-CEM [8]): 47.4%

Compound: C#CCOCn1cnc2c(S)ncnc21
Cell growth (SNB-75 [1]): 0% | Inhibition (SNB-75 [16]): 100%

Compound: C#CCOCn1cnc2c(Cl)ncnc21
Cell growth (MOLT-4): 40.7% | Inhibition (MOLT-4): 59.3% | Inhibition (K562 [32]): 65.2% | Cell growth (LOX IMVI): 33.5% | Inhibition (LOX IMVI): 66.5% | Cell growth (SR): 38.4% | Inhibition (SR): 61.6% | Cell growth (K562 [33]): 34.8% | Cell growth (DMS-114): 21% | Inhibition (DMS-114): 79%
